Published values of several laboratories.
Lines come from different studies, so protocols differ.
Target: MAP kinase-interacting serine/threonine-protein kinase 1 (MKNK1, Homo sapiens, UniProt Q9BUB5)

| Structure (SMILES) | assay | conditions | quantity | value |
| --- | --- | --- | --- | --- |
| N#Cc1ccc(NC(=O)Nc2ccccc2)cc1 | cell-free assay, competition with immobilised ligand | 25 µM | remaining binding | 75% |
| C#Cc1cnc(Nc2ccnc(CO)c2)nc1Nc1ccccc1S(C)(=O)=NC#N (centres unmarked) | cell-free assay | 1 µM | remaining signal | 100% |
| C1=C/COCc2cc(ccc2OCCN2CCCC2)Nc2nccc(n2)-c2cccc(c2)COC/1 | binding | 0.1 µM | remaining binding | 78% |
| CC(C)S(=O)(=O)c1ccc2nccc(Nc3ccc4sc(C5CCCC5)nc4c3)c2c1 | enzyme activity, inhibitor | 1 µM | activity vs control | 106% |
| Cc1ccc(NC(=O)c2ccnc(C(F)(F)F)c2)cc1-c1cc(OCCO)nc(N2CCOCC2)c1 | binding, competition with immobilised ligand | 1 µM | remaining binding | 85% |
| CO[C@@H]1[C@H](N(C)C(=O)c2ccccc2)C[C@H]2O[C@]1(C)n1c3ccccc3c3c4c(c5c6ccccc6n2c5c31)C(=O)NC4 | enzyme activity, inhibitor | 1 µM | inhibition | 20% |
| CN1CCN(C(=O)c2ccc(NC(=O)Nc3ccc(N(C)c4ccnc(Nc5ccc(CS(C)(=O)=O)cc5)n4)cc3)cc2)CC1 | binding, competition with immobilised ligand | 1 µM | remaining binding | 65% |
| COc1ccc2oc(-c3ccc4nc(N)oc4c3)c/c(=N\c3ccccc3NC(=O)CCN)c2c1 | binding | 1 µM | remaining binding | 107% |
| CC#CC(=O)N1CCC[C@H]1c1nc(-c2ccc(C(=O)Nc3ccccn3)cc2)c2c(N)nccn12 | enzyme activity, inhibitor | 1 µM | inhibition | 0% |
| CCCCC(=O)Nc1ccc(-c2ccc3ncn(CCC)c(=O)c3c2)cn1 | binding, competition with immobilised ligand | 0.5 µM | remaining binding | 100% |
| C#Cc1cc(-c2cc(Nc3nc(N[C@@H](C)c4ccc(F)cn4)ncc3Cl)n[nH]2)ccc1C=O | enzyme activity, inhibitor | 0.2 µM | inhibition | 9.43% |
